In data set [1] the test system is Actinomyces naeslundii. Description: Photodynamic inactivation of Actinomyces naeslundii T14V assessed as reduction of log10 CFU at 1 uM incubated prior to irradiation with 50 j/cm'2 for 40 secs measured after 48 hrs by agar plating method (reference value: <1 no unit). The data set is classed as functional. Put shortly:
(§1)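 A. naeslundii T14V grown overnight at 37 °C, shaken, aerobically in BHI broth. Harvested at stationary phase, resuspended in PBS to 10^7–10^8 bacteria/mL (OD600). Mixed 1:1 with PS (final 0–250 µM) or water, 10 s incubation, then blue photopolymerizer light (1260 ± 50 mW/cm2) or dark. Tenfold dilutions plated on blood agar, aerobic 37 °C 48 h, CFU counted; medians of three independent experiments in triplicate.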

Data set [2] concerns Actinomyces naeslundii. Briefly: Photodynamic inactivation of Actinomyces naeslundii T14V assessed as reduction of log10 CFU at 10 uM incubated prior to irradiation with 150 j/cm'2 for 120 secs measured after 48 hrs by agar plating method (reference value: <1 no unit). Type of data set: functional. Put shortly:
as §1

The subject of data set [3] is Actinomyces naeslundii. Briefly: Toxicity in Actinomyces naeslundii T14V assessed as reduction of log10 CFU at 1 to 250 uM incubated for 10 secs under dark condition measured after 48 hrs by agar plating method. Conditions: in vivo. Type of data set: organism-based. The method, boiled down:
(§2)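 Dark controls. Overnight BHI cultures (EF, SM, AN aerobic; AA anaerobic; 37 °C) were washed into PBS at 10^7–10^8 cells/mL. They were mixed 1:1 with photosensitizer at final 0–250 µM and incubated 10 s, 7.5 min or 15 min, then kept in the dark for 20, 40 or 120 s. Tenfold dilutions were plated: EF on Mueller-Hinton agar, aerobic 24 h; SM on BHI agar, aerobic 48 h; AN on blood agar, aerobic 48 h; AA on BHI agar, anaerobic 48 h; all at 37 °C. CFU were compared with untreated controls; medians of three independent experiments in triplicate.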

For data set [4], the system named is Streptococcus mutans. Briefly: Photodynamic inactivation of Streptococcus mutans ATCC 25175 assessed as reduction of log10 CFU at 1 uM incubated prior to irradiation with 25 j/cm'2 for 20 secs measured after 48 hrs by agar plating method (reference value: <1 no unit). Type of data set: functional.
Data set [5] concerns Streptococcus mutans. Briefly: Toxicity in Streptococcus mutans ATCC 25175 assessed as reduction of log10 CFU at 1 to 250 uM incubated for 10 secs under dark condition measured after 48 hrs by agar plating method. The method, boiled down:
as §2

Data set [6] has as its system Aggregatibacter actinomycetemcomitans. Description: Toxicity in Aggregatibacter actinomycetemcomitans ATCC 43718 assessed as reduction of log10 CFU under dark condition at 1 to 250 uM incubated for 10 secs under dark condition measured after 48 hrs by agar plating method. Further details: species or system Y4. Put shortly: as §2
Data set [7] shares this test system. Description: Photodynamic inactivation of Aggregatibacter actinomycetemcomitans ATCC 43718 assessed as reduction of log10 CFU at 5 uM incubated prior to irradiation with 25 j/cm'2 for 20 secs measured after 48 hrs by agar plating method relative to control. The data set is classed as functional, Y4. The method, boiled down: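 A. actinomycetemcomitans ATCC 43718 cultured overnight in BHI broth under anaerobic conditions, 37 °C with shaking. Stationary-phase cells were spun down, taken up in PBS to 10^7–10^8/mL, and combined 1:1 with PS (final 0–250 µM) or water. After 10 s they were irradiated at 1260 ± 50 mW/cm2 or kept dark. Serial dilutions went onto BHI agar, incubated anaerobically at 37 °C for 48 h, and CFU were scored. Results are medians from 3 experiments × triplicate versus untreated controls.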

In data set [8] the test system is Enterococcus faecalis. Briefly: Photodynamic inactivation of biofilm of Enterococcus faecalis ATCC 29212 monospecies assessed as reduction of log10 CFU at 100 uM preincubated for 60 mins followed by irradiation with 600 mW/cm'2 for 120 secs measured after 24 hrs by agar plating method. Type of data set: functional.
In data set [9] the test system is Enterococcus faecalis. Briefly: Toxicity in Enterococcus faecalis ATCC 29212 assessed as reduction of log10 CFU at 1 to 250 uM incubated for 10 secs to 15 mins under dark condition measured after 24 hrs by agar plating method. Type of data set: organism-based. The following applies: in vivo. Put shortly: as §2
Data set [10] deals with Aggregatibacter actinomycetemcomitans. Description: Toxicity in Aggregatibacter actinomycetemcomitans ATCC 43718 assessed as reduction of log10 CFU under dark condition at 1 to 250 uM incubated for 10 secs to 15 mins under dark condition measured after 48 hrs by agar plating method. Also on record: species or system Y4. Put shortly:
as §2

The test system of data set [11] is Actinomyces naeslundii. Briefly: Toxicity in Actinomyces naeslundii T14V assessed as reduction of log10 CFU at 1 to 250 uM incubated for 10 secs to 15 mins under dark condition measured after 48 hrs by agar plating method. Type of data set: organism-based. The following applies: in vivo. The method, boiled down: as §2
Data set [12] has as its system Streptococcus mutans. Description: Toxicity in Streptococcus mutans ATCC 25175 assessed as reduction of log10 CFU at 1 to 250 uM incubated for 10 secs to 15 mins under dark condition measured after 48 hrs by agar plating method. The method, boiled down: as §2
In data set [13] the test system is Actinomyces naeslundii. Description: Photodynamic inactivation of biofilm of Actinomyces naeslundii T14V monospecies assessed as reduction of log10 CFU at 100 uM preincubated for 60 mins followed by irradiation with 600 mW/cm'2 for 120 secs measured after 28 hrs by agar plating method. The data set is classed as functional.
For data set [14], the system named is Enterococcus faecalis. Briefly: Photodynamic inactivation of biofilm of Enterococcus faecalis ATCC 29212 polyspecies assessed as reduction of log10 CFU at 100 uM preincubated for 60 mins followed by irradiation with 600 mW/cm'2 for 120 secs measured after 24 hrs by agar plating method. Type of data set: functional.
Data set [15] has as its system Actinomyces naeslundii. Description: Photodynamic inactivation of biofilm of Actinomyces naeslundii T14V polyspecies assessed as reduction of log10 CFU at 100 uM preincubated for 60 mins followed by irradiation with 600 mW/cm'2 for 120 secs measured after 28 hrs by agar plating method. Type of data set: functional.
The nature of data set [16]: Stability of the compound in D2O assessed as aggregation at 1 to 20 mM by NMR analysis. The data set is classed as physicochemical. The following applies: 20000 µM. Put shortly:
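¹H NMR, aromatic region, in D2O at 1, 5, 10 and 20 mM; shifts referenced to external TMS, 1 ppm = 400 Hz; spectra compared across concentrations for dimerisation.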

A short description of data set [17]: Stability of the compound in D2O assessed as aggregate formation by measuring shift of spectrum in aromatic region at > 0.5 ppm at 50 to 90 degC by NMR analysis. The data set is classed as physicochemical.

Each structure is given as a SMILES string.

With `C[N+](C)(CCO)CC1=Cc2cccc3cccc(c23)C1=O.[Cl-]`, the log10cfu is given as less than 1 in data set [1], less than 5 in data set [2], less than 1 in data set [4] and less than 3 in data set [7]. The Activity result in data set [3], in data set [5] and in [6] was “Non-toxic” in each case.
Take `O=C1C(C[n+]2ccccc2)=Cc2cccc3cccc1c23.[Cl-]`: the log10cfu in [8] was more than 5; in data set [1], less than 1; in data set [13] it was more than 5; in data set [4], less than 1; in data set [14] it was more than 5; in data set [15], more than 5. In addition, the log10cfu in data set [7] is less than 3. For the same compound, the Activity result in data set [9], in data set [10], in data set [11] and in [12] was “Non-toxic” each time.
For the compound `C[N+](C)(C)CC1=Cc2cccc3cccc(c23)C1=O.[Cl-]`, in [16], the Stability entry is reported as “Unstable”. Besides, the Activity in [17] is reported as 70 mM.

(Values after ChEMBL document CHEMBL3297702, “Improving photodynamic inactivation of bacteria in dentistry: highly effective and fast killing of oral key pathogens with novel tooth-colored type-II photosensitizers” (J Med Chem, 2014).)
